Laboratory results taken from ChEMBL document CHEMBL1122142, “Synthesis and antiinflammatory activity of hexahydrothiopyrano[4,3-c]pyrazoles and related analogues” (J Med Chem, 1982).

Experiments:
Cavia porcellus [1] = test: Tested in delayed hypersensitivity skin reaction (DHSR) after subcutaneous administration, activity reported as percent inhibition of erythema/induration of lesion; 0/8; format: functional
Mus musculus [2] = test: Inhibition of Mouse active Arthus (MAA) reaction activity was determined for peroral dose of 300 mg/kg in mouse; format: functional; details: route oral
Cavia porcellus [3] = test: Tested in delayed hypersensitivity skin reaction (DHSR) after subcutaneous administration, activity reported as percent inhibition of erythema/induration of lesion; 14/11; format: functional
Mus musculus [4] = test: Inhibition of Mouse Active Arthus reaction following 150 mg/Kg i.p.; 41-60% inhibition.; format: functional; details: Mus musculus, ip
Cavia porcellus [5] = test: Tested in delayed hypersensitivity skin reaction (DHSR) after subcutaneous administration, activity reported as percent inhibition of erythema/induration of lesion; 24/32; format: functional
Outline: (§1)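 Male Hartley guinea pigs were sensitized with Mycobacterium tuberculosis in Freund's incomplete adjuvant, injected into each hind footpad and subcutaneously at the neck. After 3 weeks, 1.2 μg PPD was given intradermally. Compound in sesame oil was given sc, 3 animals per group, 30 min before and 5 h after PPD; screening dose 50 mg/kg.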

Cavia porcellus [6] = test: Tested in delayed hypersensitivity skin reaction (DHSR) after subcutaneous administration, activity reported as percent inhibition of erythema/induration of lesion; 4/0; format: functional; outline: as §1
Mus musculus [7] = test: Mouse active Arthus (MAA) reaction activity was determined for an ip dose of 150 mg/kg in mouse; format: functional; details: route intraperitoneal
Cavia porcellus [8] = test: Tested in delayed hypersensitivity skin reaction (DHSR) after subcutaneous administration, activity reported as percent inhibition of erythema/induration of lesion; 15/42; format: functional
Mus musculus [9] = test: The compound was evaluated for the mouse active Arthus (MAA) reaction activity for an ip dose of 150 mg/kg in mouse; 31-40%; format: functional; details: route intraperitoneal
Outline: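 CD-1 mice were sensitized ip with a 1:1 Freund's complete adjuvant emulsion containing BSA in saline, 5 weeks before challenge. Compound was suspended in 1% Na CMC in pyrogen-free saline and given as one ip or oral dose 1 h before skin challenge with BSA. Screening doses were 150 mg/kg ip and 300 mg/kg po, with some at 75 or 50 mg/kg ip. Lesions were excised 3.5 h after challenge and weighed against controls.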

Mus musculus [10] = species: Mus musculus; test: Mouse active Arthus (MAA) reaction activity was determined for peroral dose of 300 mg in mouse; 21-30%; format: functional
Cavia porcellus [11] = test: Tested in delayed hypersensitivity skin reaction (DHSR) after subcutaneous administration, activity reported as percent inhibition of erythema/induration of lesion; 4/6; format: functional; outline: as §1
Mus musculus [12] = test: Inhibition of Mouse active Arthus (MAA) reaction activity was determined for an ip dose of 150 mg/kg in mouse; 21-30%; format: functional; details: route intraperitoneal
[13] = Acute toxicity as LD50 value was determined in mice administered orally; format: organism-based; details: mouse, in vivo, po
[14] = Acute toxicity as LD50 value was determined in mice administered intraperitoneally; format: organism-based; details: mouse, in vivo, ip
[15] = Therapeutic ratio was determined for intraperitoneal administration; format: ADME; details: ip; read-out: TR
[16] = Therapeutic ratio was determined for peroral administration; details: po; read-out: TR
Mus musculus [17] = test: Carrageenan-induced edema was determined value for oral administration; format: functional; details: read-out: ID50 (the source's name)
Outline: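 Adult male Sprague-Dawley (CD) rats, 160–200 g. Single dose in 1% CMC given 2 h before footpad injection of 0.05 mL 1% carrageenin in pyrogen-free saline. Paws removed and weighed at 3 h, with the contralateral paw as control. ID50 is the dose giving 50% edema inhibition.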

With O=S1(=O)C/C(=C\c2ccc(Cl)cc2)C2=NN(c3ccccc3)C(c3ccc(Cl)cc3)C2C1 (stereo not drawn) as the compound, how does the Activity (Cavia porcellus [1]) read?
Its Activity is 0.

With Cc1ccc(/C=C2\CS(=O)(=O)CC3C2=NN(CC(F)(F)F)C3c2ccc(C)cc2)cc1 (stereo not drawn) as the compound, how does the inhibition in vivo at 300 mg/kg (Mus musculus [2]) read?
Its inhibition in vivo at 300 mg/kg is < 20%.

And the Activity (Cavia porcellus [3])?
Its Activity is 14.

What about the inhibition in vivo at 150 mg/kg (Mus musculus [4]) of the same compound?
Its inhibition in vivo at 150 mg/kg is 41%.

Which Activity (Cavia porcellus [5]) does the source give for CCCN1N=C2/C(=C/c3ccc(Cl)cc3)CS(=O)(=O)CC2C1c1ccc(Cl)cc1 (stereo not drawn) here?
Its Activity is 24.

What about the inhibition in vivo at 150 mg/kg (Mus musculus [4]) of the same compound?
The inhibition in vivo at 150 mg/kg was 41%.

For CCCN1N=C2/C(=C/c3ccccc3)C[S+]([O-])CC2C1c1ccccc1 (single isomer, unassigned; isomer B), which inhibition in vivo at 150 mg/kg (Mus musculus [4]) is on record?
Its inhibition in vivo at 150 mg/kg is 41%.

Which Activity (Cavia porcellus [6]) does the source give for CN1N=C2/C(=C/c3cccc(C(F)(F)F)c3)CS(=O)(=O)CC2C1c1cccc(C(F)(F)F)c1 (stereo not drawn) here?
The Activity was 4.

And the inhibition in vivo at 150 mg/kg (Mus musculus [4])?
The inhibition in vivo at 150 mg/kg was 41%.

With C#CCN1N=C2/C(=C/c3ccccc3)CS(=O)(=O)CC2C1c1ccccc1 (stereo not drawn) as the compound, how does the inhibition in vivo at 150 mg/kg (Mus musculus [7]) read?
The inhibition in vivo at 150 mg/kg was < 20%.

And the Activity (Cavia porcellus [6])?
The Activity was 4.

Which Activity (Cavia porcellus [8]) does the source give for CCCn1nc(-c2ccc(OC)cc2)c2c1/C(=C/c1ccc(OC)cc1)CSC2 here?
Its Activity is 15.

And the inhibition in vivo at 150 mg/kg (Mus musculus [9])?
Its inhibition in vivo at 150 mg/kg is 31%.

With O=C(c1ccccc1)N1N=C2/C(=C/c3ccccc3)CS(=O)(=O)CC2C1c1ccccc1 (stereo not drawn) as the compound, how does the inhibition in vivo at 150 mg/kg (Mus musculus [7]) read?
The inhibition in vivo at 150 mg/kg was > 60%.

And the Inhibition (Mus musculus [10])?
The Inhibition was 21%.

Which results are given for OCCN1N=C2/C(=C/c3ccccc3)CSCC2C1c1ccccc1 (stereo not drawn)?
Activity (Cavia porcellus [11]): 4; inhibition in vivo at 150 mg/kg (Mus musculus [12]): 21%

What does the source list for COc1cc2c(c(OC)c1OC)-c1ccc(OC)c(=O)cc1[C@@H](NC(C)=O)CC2 [COLCHICINE]?
LD50 [13]: 13.5 mg/kg; LD50 [14]: 3.5 mg/kg; selectivity ratio [15]: 1.5; selectivity ratio [16]: 1; ED50 (Mus musculus [17]): 13.2 mg/kg

Which inhibition in vivo at 150 mg/kg (Mus musculus [9]) does the source give for CCCn1nc(-c2ccccc2)c2c1/C(=C/c1ccccc1)COC2 here?
The inhibition in vivo at 150 mg/kg was 31%.
